Values after ≈ are worked out from the molar mass of the structure shown.
Columns and labels:
[1] = test system: Liver microsome; test: Prodrug conversion in human liver microsomes assessed as half life
[2] = test system: Liver microsome; test: Prodrug conversion in rat liver microsomes assessed as half life
[3] = Prodrug solubility in solutol; assay type: ADME
[4] = test system: Rattus norvegicus; test: Cmax in rat plasma assessed as (E)-3-(4-(1-(2-(5-chloropyrimidin-2-yl)-3-cyclopentyl-1-methyl-1H-indole-6-carboxamido)cyclobutanecarboxamido)-2-ethoxyphenyl)acrylic acid at 10 mg/kg, po using 10.6% PEG400, 5.4% Cremophor EL, 2.6% Labrasol, 1.4% Capmul MCM in water (80%) vehicle; assay type: ADME, organism-based; set-up: dose 10 mg/kg, route oral; conditions: in vivo
Method in brief: (§1)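 Fasted rats were given a single 10 mg/kg oral dose, with n = 3 per dose and route. Plasma was extracted by solid-phase extraction. Analysis used HPLC with diode-array UV (200–400 nm, peak height at best S/N) or LC/MS. Calibration standards were made in blank plasma, with LOQ 7–14 ng/mL. Parameters came from noncompartmental analysis.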

[5] = test system: Rattus norvegicus; test: AUC in rat plasma assessed as (E)-3-(4-(1-(2-(5-chloropyrimidin-2-yl)-3-cyclopentyl-1-methyl-1H-indole-6-carboxamido)cyclobutanecarboxamido)-2-ethoxyphenyl)acrylic acid at 10 mg/kg, po using 10.6% PEG400, 5.4% Cremophor EL, 2.6% Labrasol, 1.4% Capmul MCM in water (80%) vehicle; assay type: ADME, organism-based; set-up: dose 10 mg/kg, route oral; conditions: in vivo; method in brief: as §1
[6] = Prodrug solubility in Labrasol; assay type: ADME
[7] = Cmax in rat plasma at 10 mg/kg, po using 10.6% PEG400, 5.4% Cremophor EL, 2.6% Labrasol, 1.4% Capmul MCM in water (80%) vehicle; assay type: ADME, organism-based; set-up: dose 10 mg/kg, route oral; conditions: plasma; method in brief: as §1
[8] = AUC in rat plasma at 10 mg/kg, po using 10.6% PEG400, 5.4% Cremophor EL, 2.6% Labrasol, 1.4% Capmul MCM in water (80%) vehicle; assay type: ADME, organism-based; set-up: dose 10 mg/kg, route oral; conditions: plasma; method in brief: as §1
[9] = Prodrug solubility in capmul; assay type: ADME
[10] = Prodrug conversion in simulated gastric fluid assessed as half life; assay type: ADME; conditions: simulated gi fluid
Method in brief: (§2)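 Incubations used 2 µM compound at 37 °C in either SGF (0.2% NaCl/HCl, pH 1.2, pepsin 3.2 mg/mL) or SIF (KH2PO4/NaOH, pH 7.5, pancreatin 10 mg/mL). Samples were quenched 1:2 with acetonitrile/methanol 1:1 and analysed by HPLC. t1/2 = 0.693/first-order disappearance rate.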

[11] = test system: Plasma; test: Prodrug conversion in human plasma assessed as half life
[12] = test system: Plasma; test: Prodrug conversion in rat plasma assessed as half life; assay type: ADME, cell-free
Method in brief: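 Rat plasma (from centrifuged whole blood) was incubated with 2 µM compound at 37 °C. Samples were quenched 1:3 with acetonitrile/methanol 1:1, centrifuged and analysed by HPLC-PDA. Half-life was taken as 0.693/first-order rate of loss of the starting compound.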

[13] = Prodrug conversion in simulated intestinal fluid assessed as half life; assay type: ADME; conditions: simulated gi fluid; method in brief: as §2
[14] = test system: Intestine; test: Prodrug conversion in rat intestinal microsomes assessed as half life
[15] = Prodrug conversion in human intestinal microsomes assessed as half life
[16] = Prodrug solubility in PEG400; assay type: ADME

Structure (SMILES)	t1/2 [1] [min]	t1/2 [2] [min]	solubility [3] [mg/mL]	solubility [6] [mg/mL]	solubility [9] [mg/mL]	solubility [16] [mg/mL]	further results
CCOc1cc(NC(=O)C2(NC(=O)c3ccc4c(C5CCCC5)c(-c5ncc(Cl)cn5)n(C)c4c3)CCC2)ccc1/C=C/C(=O)OCCOc1ccccc1	> 300	989	–	–	–	–	–
CCOc1cc(NC(=O)C2(NC(=O)c3ccc4c(C5CCCC5)c(-c5ncc(Cl)cn5)n(C)c4c3)CCC2)ccc1/C=C/C(=O)OCCOCCOC	51	64	< 100	< 30	< 60	–	Cmax [4]: 4.6 µM; AUC [5]: 23.1 µM·h; Cmax [7]: 30 nM; AUC [8]: 0.1 µM·h
CCOc1cc(NC(=O)C2(NC(=O)c3ccc4c(C5CCCC5)c(-c5ncc(Cl)cn5)n(C)c4c3)CCC2)ccc1/C=C/C(=O)OCCNN1CCCC1	41	47	< 100	< 100	< 100	–	Cmax [4]: 6.1 µM; AUC [5]: 25.6 µM·h; Cmax [7]: 40 nM; AUC [8]: 0.06 µM·h
CCOc1cc(NC(=O)C2(NC(=O)c3ccc4c(C5CCCC5)c(-c5ncc(Cl)cn5)n(C)c4c3)CCC2)ccc1/C=C/C(=O)OCOC(=O)C(C)(C)C	247	336	–	–	–	–	Cmax [4]: 1.7 µM; AUC [5]: 19.6 µM·h; t1/2 [10]: < 2 min; Cmax [7]: 40 nM; AUC [8]: 0.3 µM·h
CCCN(C)C(=O)COC(=O)/C=C/c1ccc(NC(=O)C2(NC(=O)c3ccc4c(C5CCCC5)c(-c5ncc(Cl)cn5)n(C)c4c3)CCC2)cc1OCC	19	19	< 200	< 200	< 200	< 200	–
CCOc1cc(NC(=O)C2(NC(=O)c3ccc4c(C5CCCC5)c(-c5ncc(Cl)cn5)n(C)c4c3)CCC2)ccc1/C=C/C(=O)OCC(=O)N(C)C(C)C	39	16	< 200	< 200	< 200	> 200	–
CCOc1cc(NC(=O)C2(NC(=O)c3ccc4c(C5CCCC5)c(-c5ncc(Cl)cn5)n(C)c4c3)CCC2)ccc1/C=C/C(=O)OCC(=O)N1CCCC1	99	88	200 (≈ 265 mM)	200 (≈ 265 mM)	< 200	> 200	–

The next lines start with results.

t1/2 [1] [min]	t1/2 [2] [min]	solubility [3] [mg/mL]	solubility [6] [mg/mL]	solubility [9] [mg/mL]	solubility [16] [mg/mL]	Structure (SMILES)	further results
126	125	–	–	–	–	CCOc1cc(NC(=O)C2(NC(=O)c3ccc4c(C5CCCC5)c(-c5ncc(Cl)cn5)n(C)c4c3)CCC2)ccc1/C=C/C(=O)OCC(=O)OC	–
96	147	–	–	–	–	CCOC(=O)COC(=O)/C=C/c1ccc(NC(=O)C2(NC(=O)c3ccc4c(C5CCCC5)c(-c5ncc(Cl)cn5)n(C)c4c3)CCC2)cc1OCC	–
359	947	–	–	–	–	CCCCOC(=O)COC(=O)/C=C/c1ccc(NC(=O)C2(NC(=O)c3ccc4c(C5CCCC5)c(-c5ncc(Cl)cn5)n(C)c4c3)CCC2)cc1OCC	–
1569	132	–	–	–	–	CCOc1cc(NC(=O)C2(NC(=O)c3ccc4c(C5CCCC5)c(-c5ncc(Cl)cn5)n(C)c4c3)CCC2)ccc1/C=C/C(=O)OCC(=O)OCc1ccccc1	t1/2 [11]: > 300 min; t1/2 [10]: 182 min; t1/2 [12]: 396 min; t1/2 [13]: 98 min; t1/2 [14]: > 300 min; t1/2 [15]: > 300 min
337	682	–	–	–	–	CCOc1cc(NC(=O)C2(NC(=O)c3ccc4c(C5CCCC5)c(-c5ncc(Cl)cn5)n(C)c4c3)CCC2)ccc1/C=C/C(=O)OCC(=O)OCc1ccc(Cl)cc1	–
59	23	200 (≈ 286 mM)	> 200	< 200	> 200	CCOc1cc(NC(=O)C2(NC(=O)c3ccc4c(C5CCCC5)c(-c5ncc(Cl)cn5)n(C)c4c3)CCC2)ccc1/C=C/C(=O)OCC(N)=O	Cmax [4]: 4.4 µM; AUC [5]: 16.7 µM·h; t1/2 [10]: 36 min; Cmax [7]: 40 nM; AUC [8]: 0.13 µM·h
34	30	< 200	200 (≈ 280 mM)	< 200	> 200	CCOc1cc(NC(=O)C2(NC(=O)c3ccc4c(C5CCCC5)c(-c5ncc(Cl)cn5)n(C)c4c3)CCC2)ccc1/C=C/C(=O)OCC(=O)NC	–

From ChEMBL document CHEMBL3352534, “A prodrug strategy for the oral delivery of a poorly soluble HCV NS5B thumb pocket 1 polymerase inhibitor using self-emulsifying drug delivery systems (SEDDS)” (Bioorg Med Chem Lett, 2015)
